# Data taken from ChEMBL document CHEMBL1131064, “Design, synthesis, and anticonvulsant activity of 1-(pyrid-3-ylsulfonamido)-2-nitroethylenes” (J Med Chem, 1998).
# How the values were obtained:
# [1] = Partition coefficient (logP); assay type: physicochemical; details: octanol/water
# Outline: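 log P obtained by extrapolation from RP-HPLC log k′. The basis is a correlation of log k′ with shake-flask log P in 1-octanol/phosphate buffer pH 7.40, built from reference compounds.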
# Rattus norvegicus = test: Urinary volume excreted over 4 hr by rats after oral administration of 30 mg/kg; assay type: functional, Urine
# Outline: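 Male Wistar rats (193-229 g) were dosed orally with 30 mg/kg in 0.9% NaCl/0.1% methocel at 40 mL/kg; three rats shared a metabolism cage. Urine was collected over 4 h and expressed as mL/kg.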
# Mus musculus [2] = species: Mus musculus; test: Tested for anticonvulsant activity by measuring rate of mice protected against electric shock applied at 3 hr after injection in maximal electroshock seizure (MES) test; out of 7; assay type: functional
# Outline: (§1)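 Screen in male OF-1 mice (22-25 g), groups of six or seven, given 30 mg/kg ip at 10 mL/kg. Corneal electroshock (50 mA, 60 Hz, 0.2 s) was applied 0.5 or 3 h post-injection. Protection was scored as abolition of hind limb tonic extension and reported as the rate of protected mice.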
# Mus musculus [3] = species: Mus musculus; test: Tested for anticonvulsant activity by measuring rate of mice protected against electric shock applied at 0.5 hr after injection in maximal electroshock seizure (MES) test; out of 6; assay type: functional; outline: as §1
# Mus musculus [4] = species: Mus musculus; test: Tested for anticonvulsant activity by measuring rate of mice protected against electric shock applied at 3 h after injection in maximal electroshock seizure (MES) test; out of 6; assay type: functional; outline: as §1
# [5] = Partition coefficient in 1-octanol phosphate buffer at pH 7.40; assay type: physicochemical; details: pH 7.4
# Outline: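 Shake-flask partition between 1-octanol and phosphate buffer at pH 7.40.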
# Mus musculus [6] = test: Tested for anticonvulsant activity by measuring its ability to protect against pentetrazole (85 mg/kg) induced convulsions at the time of peak effect of 2 hr.; assay type: functional
# Outline: (§2)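 Groups of eight male OF-1 mice (22-25 g) received the test compound ip (10 mL/kg) at doses up to 100 mg/kg. At the MES-derived time of peak effect, pentetrazole 85 mg/kg in 0.9% NaCl was given sc and protection against convulsions recorded. ED50 and 95% confidence intervals were computed by Litchfield–Wilcoxon.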
# Mus musculus [7] = test: Tested for anticonvulsant activity by measuring its ability to protect against strychnine(1.2 mg/kg) induced convulsions at the time of peak effect of 2 hr; assay type: functional
# Outline: (§3)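 OF-1 male mice, eight per group, were given compound ip at up to 100 mg/kg. At the MES time of peak effect, a convulsant in 0.9% NaCl was injected sc; bicuculline was dissolved in warmed 0.1 N HCl/0.9% NaCl and used within 30 min. ED50 with 95% CI was computed by Litchfield–Wilcoxon.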
# Mus musculus [8] = test: Tested for anticonvulsant activity by measuring its ability to protect against bicuculline (2.7 mg/kg) induced convulsions at the time of peak effect of 2 hr.; assay type: functional; outline: as §3
# Mus musculus [9] = test: Tested for anticonvulsant activity by measuring its ability to protect against NMDLA(340 mg/kg) induced convulsions at the time of peak effect of 2 hr.; assay type: functional; outline: as §3
# Mus musculus [10] = species: Mus musculus; test: Tested for anticonvulsant activity by measuring its ability to protect against electric shock in maximal electroshock seizure (MES) test at the time of peak effect of 2 hr
# Mus musculus [11] = test: Tested for anticonvulsant activity by measuring its ability to protect against strychnine(1.2 mg/kg) induced convulsions at the time of peak effect of 3h; assay type: functional; outline: as §3
# Mus musculus [12] = species: Mus musculus; test: Tested for anticonvulsant activity by measuring its ability to protect against electric shock in maximal electroshock seizure (MES) test at the time of peak effect of 3h; assay type: functional
# Outline: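 Male OF-1 mice (22-25 g) were dosed ip at 10 mL/kg and tested at the peak-effect time. Corneal electroshock was 50 mA, 60 Hz, 0.2 s; protection meant abolition of hind limb tonic extension. Groups of eight mice received varying doses. ED50 with 95% CI was computed by Litchfield–Wilcoxon.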
# Mus musculus [13] = test: Tested for anticonvulsant activity by measuring its ability to protect against pentetrazole (85 mg/kg) induced convulsions at the time of peak effect of 3h.; assay type: functional; outline: as §3
# Mus musculus [14] = test: Tested for anticonvulsant activity by measuring its ability to protect against NMDLA(340 mg/kg) induced convulsions at the time of peak effect of 3h.; assay type: functional; outline: as §3
# [15] = Neurotoxicity was evaluated at a time of peak effect of 3h; assay type: toxicity; details: mouse
# Mus musculus [16] = test: Tested for anticonvulsant activity by measuring its ability to protect against bicuculline (2.7 mg/kg) induced convulsions at the time of peak effect of 3h.; assay type: functional
# Outline: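 Male OF-1 mice (22-25 g), eight per group, given the test compound ip (10 mL/kg) at doses up to 100 mg/kg. Bicuculline 2.70 mg/kg, dissolved in warmed 0.1 N HCl plus 0.9% NaCl (10 mL/kg) and used within 30 min, was injected sc at the MES time of peak effect. Protection scored; ED50 with 95% CI by Litchfield–Wilcoxon.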
# Mus musculus [17] = test: Tested for anticonvulsant activity by measuring its ability to protect against NMDLA(340 mg/kg) induced convulsions at the time of peak effect of 4h.; assay type: functional
# [18] = Neurotoxicity was evaluated at a time of peak effect of 4 hr; assay type: toxicity; details: mouse
# Mus musculus [19] = test: Tested for anticonvulsant activity by measuring its ability to protect against pentetrazole (85 mg/kg) induced convulsions at the time of peak effect of 4h.; assay type: functional; outline: as §2
# Mus musculus [20] = test: Tested for anticonvulsant activity by measuring its ability to protect against bicuculline (2.7 mg/kg) induced convulsions at the time of peak effect of 4h.; assay type: functional
# Mus musculus [21] = species: Mus musculus; test: Tested for anticonvulsant activity by measuring its ability to protect against electric shock in maximal electroshock seizure (MES) test at the time of peak effect of 4 hr; assay type: functional
# Mus musculus [22] = test: Tested for anticonvulsant activity by measuring its ability to protect against strychnine(1.2 mg/kg) induced convulsions at the time of peak effect of 4 hr; assay type: functional
logP [1],SMILES,Diuresis (Rattus norvegicus) [mL/kg],No. of mice protected (Mus musculus [2]),No. of mice protected (Mus musculus [3]),No. of mice protected (Mus musculus [4]),also measured
1.97,O=[N+]([O-])/C=C(\NC1CCCCCC1)NS(=O)(=O)c1cnccc1NC1CCCCC1,20,5,0,,
1.99,O=[N+]([O-])/C=C(\NC1CCCCC1)NS(=O)(=O)c1cnccc1NC1CCCCCC1,18,,1,5,
2.86,O=[N+]([O-])/C=C(\NC1CCCCCCC1)NS(=O)(=O)c1cnccc1NC1CCCCCCC1,22,3,0,,
2.57,O=[N+]([O-])/C=C(\NC1CCCCCCC1)NS(=O)(=O)c1cnccc1NC1CCCCCC1,23,4,1,,

# The next lines start with the molecule.
SMILES,logP [1],Diuresis (Rattus norvegicus) [mL/kg],No. of mice protected (Mus musculus [2]),No. of mice protected (Mus musculus [3]),No. of mice protected (Mus musculus [4]),also measured
O=[N+]([O-])/C=C(\NC1CCCCCC1)NS(=O)(=O)c1cnccc1NC1CCCCCC1,2.3,25,,1,5,
Cc1cccc(Nc2ccncc2S(=O)(=O)N/C(=C/[N+](=O)[O-])NC(C)C)c1,,,,,,logD [5]: 1.12
O=C1NC(=O)C(c2ccccc2)(c2ccccc2)N1 [PHENYTOIN],,,,,,ED50 (Mus musculus [6]): > 100 mg/kg; ED50 (Mus musculus [7]): > 100 mg/kg; ED50 (Mus musculus [8]): > 100 mg/kg; ED50 (Mus musculus [9]): > 100 mg/kg; ED50 (Mus musculus [10]): 9.51 mg/kg
CCNc1ccncc1S(=O)(=O)N/C(=C/[N+](=O)[O-])NC(C)C,,,,,,logD [5]: -0.482
CC(C)N/C(=C\[N+](=O)[O-])NS(=O)(=O)c1cnccc1NC1CCCC1,,,,,,logD [5]: 0.538
Cc1cccc(Nc2ccncc2S(=O)(=O)NC(=O)NC(C)C)c1 [TORSEMIDE],,88,,0,0,
O=[N+]([O-])/C=C(\NC1CCCCC1)NS(=O)(=O)c1cnccc1NC1CCCCCCC1,2.31,22,7,1,,ED50 (Mus musculus [11]): > 100 mg/kg; ED50 (Mus musculus [12]): 8.25 mg/kg; ED50 (Mus musculus [13]): > 100 mg/kg; ED50 (Mus musculus [14]): > 100 mg/kg; TD50 at 3 h [15]: 114 mg/kg; ED50 (Mus musculus [16]): > 100 mg/kg
O=S(=O)(NC(=S)NC1CCCCC1)c1cnccc1NC1CCCCCCC1,,,,,,ED50 (Mus musculus [17]): > 100 mg/kg; TD50 at 4 h [18]: 147 mg/kg; ED50 (Mus musculus [19]): > 100 mg/kg; ED50 (Mus musculus [20]): > 100 mg/kg; ED50 (Mus musculus [21]): 1.19 mg/kg; ED50 (Mus musculus [22]): > 100 mg/kg
O=[N+]([O-])/C=C(\NC1CCCCCCC1)NS(=O)(=O)c1cnccc1NC1CCCCC1,2.27,21,4,2,,
O=[N+]([O-])/C=C(\NC1CCCCC1)NS(=O)(=O)c1cnccc1NC1CCCCC1,1.67,20,4,0,,
Cc1cccc(Nc2ccncc2S(=O)(=O)N/C(=C/[N+](=O)[O-])NC2CCCCC2)c1,1.66,29,,1,2,
O=[N+]([O-])/C=C(\NC1CCCCCC1)NS(=O)(=O)c1cnccc1NC1CCCCCCC1,2.59,20,,2,5,
